APJ agonist: agonists of human apelin receptor APJ, primary screen, CHO-K1 cells, PathHunter beta-arrestin, luminescence; P35414; 0% DMSO wells, 100% apelin; AID 2520, 2010; activation, % at 20 µM; hit rate 0.11% among 330,000;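 active = activation more than six SD over the plate average, tested at 20 µM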;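 also: 0% = DMSO alone and 100% = apelin-13 at 10 nM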
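assay system = CHO-K1 APJ beta-arrestin complementation cell line | input = cell density 1000 per well | dosing = compound 20 µM once, DMSO 1% | timing = compound 90 min 25 °C, reagent 1 h | measured by = luminescence from split beta-galactosidase complementation, Galacton Star/Emerald II substrate | read-out basis = APJ agonist activity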
CXCR6 block: CXCR6 receptor inhibitors, primary screen, cell-based, beta-arrestin, luminescence, CHO-K1 PathHunter, 1536-well | C-X-C chemokine receptor type 6 (Homo sapiens), O00574 | inhibition, % at 20 µM | hit rate 0.36% among 360,000 | AID 602244, 2012; in the data active = inhibition above about 34%, passing the limit was not always enough;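 also: antagonist mode with CXCL16 agonist at 10 nM final; 0% = 10 nM CXCL16 with DMSO and 100% = unstimulated wells without agonist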
Target sequence (O00574 whole entry, looked up): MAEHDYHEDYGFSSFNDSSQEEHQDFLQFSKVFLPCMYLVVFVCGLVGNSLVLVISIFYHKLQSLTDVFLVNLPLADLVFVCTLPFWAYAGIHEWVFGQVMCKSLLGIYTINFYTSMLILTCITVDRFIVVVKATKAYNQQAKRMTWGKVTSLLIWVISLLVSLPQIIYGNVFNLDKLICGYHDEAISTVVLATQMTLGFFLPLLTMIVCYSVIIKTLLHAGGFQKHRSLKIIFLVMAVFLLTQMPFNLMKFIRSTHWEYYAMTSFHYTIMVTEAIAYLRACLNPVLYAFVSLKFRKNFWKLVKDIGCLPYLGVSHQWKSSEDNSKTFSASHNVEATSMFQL
EBI2 block: EBI2 receptor antagonists, beta-arrestin recruitment, primary screen, cell-based, luminescence, 7a,25-OHC stimulation, uHTS; inhibition, % at 5 µM; 7a,25-OHC stimulated; hit rate 0.81% among 360,000; G-protein coupled receptor 183 (Homo sapiens), P32249; in the data active = inhibition above about 38%;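 also: enzyme fragment complementation signal reports receptor beta-arrestin coupling in cells; 0% = agonist plus DMSO wells and 100% = wells without agonist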
CCR6 antag: CCR6 receptor antagonists, primary screen, cell-based, CHO-K1, luminescence, beta-arrestin, uHTS | CHO-K1 CCR6 PathHunter beta-arrestin, CCL20-stimulated | AID 493098, 2011 | hit rate 0.49% among 340,000 | inhibition, % at 20 µM | C-C chemokine receptor type 6 (Homo sapiens), P51684;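 active = compounds whose inhibition of the agonist-driven luminescence signal at 20 µM reaches about 50%, limit read from the data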;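 also: cells stimulated with CCL20 at 14 nM final; plate controls were DMSO with CCL20 for no effect and DMSO without agonist for full effect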
APJ antagonist: antagonists of human apelin receptor APJ, primary screen, CHO-K1 cells, beta-arrestin complementation, luminescence; P35414; inhibition, % at 20 µM; hit rate 0.32% among 330,000; AID 2521, 2010;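 active = inhibition above about 40% at 20 µM, limit read from the data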;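 also: cells challenged with 10 nM apelin-13 agonist together with compound; plate controls were apelin-13 plus DMSO wells for no effect and DMSO wells lacking apelin-13 for full effect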
EBI2 conf: EBI2 antagonist hit retest, beta-arrestin, confirmation, cell-based, single concentration, luminescence, 7a,25-OHC stimulation; shares compounds with EBI2 block; 7a,25-OHC antagonism; inhibition, % at 5 µM; hit rate 29% among 2,400;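 active = inhibition of at least 50%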
EBI2 ag: EBI2 agonist activity of antagonist hits, confirmation, counter-screen for EBI2 antagonist project, cell-based, single concentration, agonist mode, luminescence; shares compounds with EBI2 block; EBI2-expressing cells, 60 min; 0% vehicle, 100% 7α,25-dihydroxycholesterol control; 2,400 tested, under 10 active; activation, % at 5 µM;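 active = activation of at least 50%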
bGal counter: E. coli beta-galactosidase enzyme inhibition, confirmation, counter-screen for EBI2 antagonist project, biochemical, luminescence, single concentration | shares compounds with EBI2 block | purified beta-galactosidase, luminescent Galacton Star, 15 min | inhibition, % at 5 µM | hit rate 1% among 2,400 | AID 652176, 2013;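 active = replicate-average signal at least 3 plate SD below neutral wells, shown as high inhibition, flagging enzyme-inhibiting false positives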;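 also: 0% = DMSO wells with enzyme and 100% = wells lacking enzyme; higher means stronger loss of beta-gal luminescence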
* = called active by the depositor; nt = no result given; ! = a repeat was not active. The list is not random: actives were taken first. Their share in the collection is about 1.5%.

SMILES	APJ agonist	CXCR6 block	EBI2 block	CCR6 antag	APJ antagonist	EBI2 conf	EBI2 ag	bGal counter
CN1CCN(C(=O)/C=C/c2ccc(Cl)c(Cl)c2)CC1	-5	4	92*	9	7	61*	2	4
COc1cc(OC)cc(C(=O)Nc2cccc3cccnc23)c1	1	3	3	8	-21	nt	nt	nt
O=C(/C=C/c1ccc2ccccc2n1)N1CCN(S(=O)(=O)c2ccccc2F)CC1	-1	-2	55*	6	5	41	0	-17
NS(=O)(=O)c1ccc(Sc2ccc3c(c2)CCC3)nc1	-2	-2	9	8	4	nt	nt	nt
Cc1ccc(CNC(=O)c2ccc(N3CCC4(CC3)CC(c3ccccc3)=NO4)c(N)c2)cc1	8	-3	45*	-1	14	19	-1	-13
Cc1ccc(CNC(=O)C2CCC(CNc3c(N4CCC(C)CC4)c(=O)c3=O)CC2)cc1 (configuration not stated)	-2	5	84*	9	-2	57*	1	12
O=C(CCc1nc2ccccc2c(=O)[nH]1)NNC(=O)COc1ccc(Br)cc1	-3	1	59*	16	14	39	0	-7
CC(=O)N1c2ccc(S(=O)(=O)N3CCC(C(=O)NCCc4ccc(Cl)cc4)CC3)cc2CC1C (configuration not stated)	8	-10	9	2	-4	nt	nt	nt
COC(=O)c1c(-c2ccsc2)sc2ccc(-c3cc(OC)c(OC)c(OC)c3)cc12	-2	3	55*	18	2	6	-1	-7
CC(C)C[C@@H](CN1CCC[C@@H]1CN1C(=S)NC[C@@H]1Cc1ccc(O)cc1)N1C[C@H](Cc2ccc(O)cc2)N(CC2CCCCC2)C1=S	nt	1	89*	nt	nt	42	-1	-11
CC(NCCS(=O)(=O)c1ccc(Cl)cc1)c1cccc(Cl)c1 (configuration not stated)	2	4	74*	11	20	38	0	4
O=C(Cc1ccc(Br)cc1)NNC(=O)c1cccs1	-1	5	2	3	10	nt	nt	nt
CCCCNc1c(-c2ccc(SC3CCCCC3)c(OC)c2)nc2ccc(C)cn12	-1	-1	52*	14	6	55*!	3	3
CN(Cc1ccccc1)S(=O)(=O)c1ccc(NC(=S)NC(=O)C(C)(C)C)cc1	2	26	14	21	18	nt	nt	nt
Oc1ccc(-c2cnc3c(Nc4cccc(OC(F)(F)C(F)F)c4)nccn23)cc1	nt	-6	73*	nt	nt	32	0	2
CCOC(=O)C(=CNc1ccc(Oc2cncc(Cl)c2)nc1)C(=O)OCC	2	2	-3	6	17	nt	nt	nt
CCn1c(N2CCN(C(=O)/C=C/c3ccccc3)CC2)nc2ccccc21	-3	1	86*	4	5	56*	-2	-5
CCCCC(=O)Nc1ccc(C(=O)Nc2ccc(S(=O)(=O)Nc3nccc(C)n3)cc2)cc1	-3	-1	-9	-17	-21	nt	nt	nt
CC1Nc2ncnc(N3CCOCC3)c2N(Cc2ccccc2)C1=O (configuration not stated)	-3	8	-1	0	-32	nt	nt	nt
COc1ccc(-n2c(Cc3cccn3C)nnc2SCC(=O)Nc2cccc(Cl)c2)cc1	-2	5	47*	-7	4	23	-1	9
O=C1C=C(c2ccc3c(c2)oc2ccccc23)C[C@@H](c2ccc(Cl)cc2)C1	-5	10	62*	5	1	23	2	5
CCCS(=O)(=O)N1CCN(C(=O)c2cccnc2)CC1	1	-6	-10	-11	12	nt	nt	nt
CC(C)c1ccc(OCC(=O)Nc2ccc(S(=O)(=O)Nc3ccccn3)cc2)cc1	-1	-7	-1	6	11	nt	nt	nt

Source: PubChem BioAssay (Sanford-Burnham Center for Chemical Genomics)
